Values after ≈ are worked out from the molar mass of the structure shown.
Key:
[1] = tested on: human lung cancer cell line A549; assay: Cell toxicity assay, MTT; type: cell-based
[2] = Aggregation in water by electrical conductivity; type: physicochemical; details: for cmc: conductivity, water; for ionization degree α: micelle (cmc); for ΔG^0m / ΔH^0m / ΔS^0m / −TΔS^0m: micellization (cmc)
How it was run: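 Conductivity of aqueous test compound solutions was measured with a digital conductivity meter and electrode, calibrated against standard KCl, with a thermostat holding ±0.02 K and ±3% relative uncertainty. cmc and cac were taken from the break points, found by fitting the Aguiar equation. α came from the ratio of post- to pre-transition slopes (A2/A1), and micellization thermodynamic functions from the mass action model.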

[3] = tested on: Cutibacterium acnes ATCC6919; assay: Antibacterial activity, broth dilution MIC; type: cell-based
[4] = tested on: Staphylococcus aureus ATCC29213; assay: Antibacterial activity, broth dilution MIC; type: cell-based; details: S. aureus, n = 3
[5] = tested on: Escherichia coli ATCC25922; assay: Antibacterial activity, broth dilution MIC; type: cell-based
[6] = tested on: Candida albicans ATCC10231; assay: Antimicrobial activity, broth dilution MIC; type: cell-based
[7] = Thermal stability by TG/DTG; type: physicochemical; details: first decomposition process, 10 K min^−1, argon
How it was run: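 Simultaneous thermal analysis ran from 30–500 °C at 10 K min−1 on 3–5 mg sample in an Al2O3 crucible, with α-Al2O3 as reference. Argon served as protective gas at 20 mL min−1 and as purge gas at 60 mL min−1.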

[8] = tested on: human hepatocellular carcinoma cell line HepG2; assay: Cell toxicity assay, MTT; type: cell-based
[9] = Density measurement, apparent molar volume at infinite dilution in water; type: physicochemical; details: aqueous solution
How it was run: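 Solution density was measured with a vibrating-tube densitometer calibrated with dry air and double-distilled water, with Peltier temperature control at ±0.01 K and density uncertainty 2.0 × 10−4 g cm−3. Apparent molar volumes were computed versus molality. Infinite-dilution values came from the Redlich–Mayer equation with empirical parameters Sv and Bv.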

[10] = Conductivity in low concentration region; type: physicochemical; details: in water
How it was run: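 Conductivity of aqueous test compound solutions was measured at each temperature in double-distilled deionized water (0.8 − 1.0 × 10−4 S m−1 at 298.15 K). The digital meter and electrode were calibrated with standard KCl, and the thermostat held ±0.02 K; relative standard uncertainty was ±3%.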

[11] = Steady-state fluorescence with pyrene probe; type: physicochemical; details: 298.15 K; for cmc: Fluorescence (pyrene I1/I3), water; for N agg (aggregation number): ST = 2.5 cmc, fluorescence quenching with CPC
How it was run: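 Pyrene (1 μM) served as probe at 298.15 K. Excitation was 335 nm, emission 355–650 nm, slits 2.5 nm, 700 V, 240 nm min−1, in a 1 cm quartz cuvette. cmc came from a Boltzmann fit of I1/I3 (373/384 nm). For Nagg, test compound at 2.5 cmc was quenched with cetylpyridinium chloride at 0.2–1.0 × 10−4 mol dm−3, and Nagg was derived from linear ln(I0/I) versus [Q].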

[12] = Octanol–water partition coefficient, shake-flask method; type: physicochemical
How it was run: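 Shake-flask partitioning was run at 25 and 37 °C in water, SGF (pH 1.2), SIF (pH 6.8) or SBF (pH 7.4). Fluids were prepared per USP without enzyme and pre-saturated with n-octanol (24 h shaking, 24 h separation). Test compound in buffer-saturated octanol (5 mL) was shaken 24 h with 5 mL octanol-saturated buffer, then centrifuged 10 min. The octanol phase was read by UV at 200 nm, and log Ko/w = log Co/(C−Co).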

[13] = pH = 7.0 (ultrapure water), 25 °C
[14] = pH = 7.0 (ultrapure water), 37 °C

CCCCCCCCCCC(=O)O.O=C1CCC[C@@H]2[C@H]3CCCN4CCC[C@@H](CN12)[C@@H]34 [[Mat][C11]]
IC50 ([1]; A549, MTT, 24 h, n = 3): 710 µM
cmc ([2]; 293.15 K): 0.00385 mol/kg
cmc ([2]; 298.15 K): 0.00395 mol/kg
cmc ([2]; 303.15 K): 0.00402 mol/kg
cmc ([2]; 308.15 K): 0.00407 mol/kg
cmc ([2]; 313.15 K): 0.00411 mol/kg
ionization degree α ([2]; 293.15 K): 0.8532
ionization degree α ([2]; 298.15 K): 0.8429
ionization degree α ([2]; 303.15 K): 0.8267
ionization degree α ([2]; 308.15 K): 0.8151
ionization degree α ([2]; 313.15 K): 0.7968
ΔG^0m ([2]; 293.15 K): -6.398 kcal/mol
ΔH^0m ([2]; 293.15 K): -1.04 kcal/mol
ΔS^0m ([2]; 293.15 K): 76.44 J mol^−1 K^−1
−TΔS^0m ([2]; 293.15 K): -5.356 kcal/mol
ΔG^0m ([2]; 298.15 K): -6.546 kcal/mol
ΔH^0m ([2]; 298.15 K): -0.872 kcal/mol
ΔS^0m ([2]; 298.15 K): 79.65 J mol^−1 K^−1
−TΔS^0m ([2]; 298.15 K): -5.676 kcal/mol
ΔG^0m ([2]; 303.15 K): -6.738 kcal/mol
ΔH^0m ([2]; 303.15 K): -0.688 kcal/mol
ΔS^0m ([2]; 303.15 K): 83.51 J mol^−1 K^−1
−TΔS^0m ([2]; 303.15 K): -6.052 kcal/mol
ΔG^0m ([2]; 308.15 K): -6.907 kcal/mol
ΔH^0m ([2]; 308.15 K): -0.483 kcal/mol
ΔS^0m ([2]; 308.15 K): 87.26 J mol^−1 K^−1
−TΔS^0m ([2]; 308.15 K): -6.427 kcal/mol
ΔG^0m ([2]; 313.15 K): -7.122 kcal/mol
ΔH^0m ([2]; 313.15 K): -0.258 kcal/mol
ΔS^0m ([2]; 313.15 K): 91.70 J mol^−1 K^−1
−TΔS^0m ([2]; 313.15 K): -6.864 kcal/mol
MIC ([3]; C. acnes, n = 3): 0.46 mM
MIC [4]: 0.9 mM
MIC ([5]; E. coli, n = 3): 28.8 mM
MIC ([6]; C. albicans, n = 3): 0.46 mM
T onset (onset decomposition temperature) [7]: 199.4 °C
IC50 ([8]; HepG2, MTT, 24 h, n = 3): 450 µM
Apparent molar volume at infinite dilution V^0 2,φ ([9]; 293.15 K): 386.51 ± 0.35 cm^3 mol^−1
Apparent molar volume at infinite dilution V^0 2,φ ([9]; 298.15 K): 389.66 ± 0.38 cm^3 mol^−1
Apparent molar volume at infinite dilution V^0 2,φ ([9]; 303.15 K): 392.77 ± 0.34 cm^3 mol^−1
Apparent molar volume at infinite dilution V^0 2,φ ([9]; 308.15 K): 396.26 ± 0.38 cm^3 mol^−1
Association constant KA ([10]; 298.15 K): 19.06 ± 1.31 dm^3 mol^−1
Limiting molar conductivity Λ0 ([10]; 298.15 K): 44.67 ± 0.06 S cm^2 mol^−1
Association constant KA ([10]; 303.15 K): 7.36 ± 1.09 dm^3 mol^−1
Limiting molar conductivity Λ0 ([10]; 303.15 K): 49.46 ± 0.06 S cm^2 mol^−1
Association constant KA ([10]; 308.15 K): 2.04 ± 1.14 dm^3 mol^−1
Limiting molar conductivity Λ0 ([10]; 308.15 K): 55.26 ± 0.07 S cm^2 mol^−1
cmc [11]: 0.00384 mol/kg
N agg (aggregation number) [11]: 77
Log K o/w ([12]; pH = 1.2 (SGF), 25 °C): −0.32
Log K o/w ([12]; pH = 1.2 (SGF), 37 °C): 0.26
Log K o/w ([12]; pH = 6.8 (SIF), 25 °C): 0.04
Log K o/w ([12]; pH = 6.8 (SIF), 37 °C): 0.35
Log K o/w [12, 13]: 0.77
Log K o/w [12, 14]: 0.91
Log K o/w ([12]; pH = 7.4 (SBF), 25 °C): 1.20
Log K o/w ([12]; pH = 7.4 (SBF), 37 °C): 1.27

CCCCCCCCC(=O)O.O=C1CCC[C@@H]2[C@H]3CCCN4CCC[C@@H](CN12)[C@@H]34 [[Mat][C9]]
IC50 ([1]; A549, MTT, 24 h, n = 3): 3150 µM
cmc ([2]; 293.15 K): 0.00449 mol/kg
cmc ([2]; 298.15 K): 0.00459 mol/kg
cmc ([2]; 303.15 K): 0.00467 mol/kg
cmc ([2]; 308.15 K): 0.00475 mol/kg
cmc ([2]; 313.15 K): 0.00483 mol/kg
ionization degree α ([2]; 293.15 K): 0.8848
ionization degree α ([2]; 298.15 K): 0.8890
ionization degree α ([2]; 303.15 K): 0.8957
ionization degree α ([2]; 308.15 K): 0.8931
ionization degree α ([2]; 313.15 K): 0.8922
ΔG^0m ([2]; 293.15 K): -6.121 kcal/mol
ΔH^0m ([2]; 293.15 K): -0.805 kcal/mol
ΔS^0m ([2]; 293.15 K): 75.88 J mol^−1 K^−1
−TΔS^0m ([2]; 293.15 K): -5.315 kcal/mol
ΔG^0m ([2]; 298.15 K): -6.188 kcal/mol
ΔH^0m ([2]; 298.15 K): -0.767 kcal/mol
ΔS^0m ([2]; 298.15 K): 76.06 J mol^−1 K^−1
−TΔS^0m ([2]; 298.15 K): -5.421 kcal/mol
ΔG^0m ([2]; 303.15 K): -6.243 kcal/mol
ΔH^0m ([2]; 303.15 K): -0.727 kcal/mol
ΔS^0m ([2]; 303.15 K): 76.13 J mol^−1 K^−1
−TΔS^0m ([2]; 303.15 K): -5.516 kcal/mol
ΔG^0m ([2]; 308.15 K): -6.348 kcal/mol
ΔH^0m ([2]; 308.15 K): -0.686 kcal/mol
ΔS^0m ([2]; 308.15 K): 76.88 J mol^−1 K^−1
−TΔS^0m ([2]; 308.15 K): -5.662 kcal/mol
ΔG^0m ([2]; 313.15 K): -6.446 kcal/mol
ΔH^0m ([2]; 313.15 K): -0.643 kcal/mol
ΔS^0m ([2]; 313.15 K): 77.53 J mol^−1 K^−1
−TΔS^0m ([2]; 313.15 K): -5.803 kcal/mol
MIC ([3]; C. acnes, n = 3): 3.84 mM
MIC [4]: 7.7 mM
MIC ([5]; E. coli, n = 3): 30.7 mM
MIC ([6]; C. albicans, n = 3): 0.96 mM
T onset (onset decomposition temperature) [7]: 196.3 °C
IC50 ([8]; HepG2, MTT, 24 h, n = 3): 2120 µM
Apparent molar volume at infinite dilution V^0 2,φ ([9]; 293.15 K): 353.45 ± 0.11 cm^3 mol^−1
Apparent molar volume at infinite dilution V^0 2,φ ([9]; 298.15 K): 355.41 ± 0.17 cm^3 mol^−1
Apparent molar volume at infinite dilution V^0 2,φ ([9]; 303.15 K): 357.32 ± 0.16 cm^3 mol^−1
Apparent molar volume at infinite dilution V^0 2,φ ([9]; 308.15 K): 360.15 ± 0.14 cm^3 mol^−1
Association constant KA ([10]; 298.15 K): 6.74 ± 0.44 dm^3 mol^−1
Limiting molar conductivity Λ0 ([10]; 298.15 K): 47.11 ± 0.02 S cm^2 mol^−1
Association constant KA ([10]; 303.15 K): 4.14 ± 0.68 dm^3 mol^−1
Limiting molar conductivity Λ0 ([10]; 303.15 K): 52.90 ± 0.04 S cm^2 mol^−1
Association constant KA ([10]; 308.15 K): 1.72 ± 1.03 dm^3 mol^−1
Limiting molar conductivity Λ0 ([10]; 308.15 K): 59.10 ± 0.07 S cm^2 mol^−1
cmc [11]: 0.00461 mol/kg
N agg (aggregation number) [11]: 64
Log K o/w ([12]; pH = 1.2 (SGF), 25 °C): −0.33
Log K o/w ([12]; pH = 1.2 (SGF), 37 °C): 0.14
Log K o/w ([12]; pH = 6.8 (SIF), 25 °C): 0.02
Log K o/w ([12]; pH = 6.8 (SIF), 37 °C): 0.34
Log K o/w [12, 13]: 0.68
Log K o/w [12, 14]: 0.81
Log K o/w ([12]; pH = 7.4 (SBF), 25 °C): 0.96
Log K o/w ([12]; pH = 7.4 (SBF), 37 °C): 1.12

O=C1CCC[C@@H]2[C@H]3CCCN4CCC[C@@H](CN12)[C@@H]34 [Matrine, reference compound]
IC50 ([1]; Homo sapiens, A549, 24 h): 11800 µM
MIC ([3]; Cutibacterium acnes, ATCC6919): 50.3 mM (≈ 12.5 mg/mL)
MIC ([5]; Escherichia coli, ATCC25922): 50.3 mM (≈ 12.5 mg/mL)
MIC ([6]; Candida albicans, ATCC10231): 25.2 mM (≈ 6.26 mg/mL)
IC50 ([8]; Homo sapiens, HepG2, 24 h): 4270 µM
